MrgX1 PAM: human MrgX1 positive allosteric modulation, primary screen. B-score at 10 µM. 310,000 tested, 0.63% active. Q96LB2. MrgX1-HEK293, Fluo-4 calcium flux, FDSS; hits give high values. AID 588675;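 active = plate-corrected calcium response at least 3 library SD above typical, normal starting fluorescence, not activating the receptor alone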;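 note: compound read alongside a low EC10 to EC30 dose of BAM8-22 agonist; peak minus trough fluorescence over baseline measured at the second addition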
Target sequence (Q96LB2 whole entry, looked up): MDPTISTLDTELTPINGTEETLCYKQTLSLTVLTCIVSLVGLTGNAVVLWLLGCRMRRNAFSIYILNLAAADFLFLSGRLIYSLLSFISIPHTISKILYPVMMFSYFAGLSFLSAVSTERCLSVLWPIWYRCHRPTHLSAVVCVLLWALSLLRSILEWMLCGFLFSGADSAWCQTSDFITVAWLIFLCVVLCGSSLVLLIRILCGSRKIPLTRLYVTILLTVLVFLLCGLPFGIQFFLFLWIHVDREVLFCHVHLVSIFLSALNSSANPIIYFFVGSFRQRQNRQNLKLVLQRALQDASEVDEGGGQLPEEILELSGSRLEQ
MrgX1 ag: human MrgX1 receptor agonism, primary screen; Q96LB2; MrgX1-HEK293 cells, Fluo-4 calcium fluorescence, agonist mode; hits give high values; B-score at 10 µM; 310,000 tested, 0.44% active; AID 588627;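 active = calcium response B-score plate-corrected fluorescence ratio at least 3 library SD, with starting fluorescence B-score inside 5 SD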
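Material: MrgX1-expressing HEK293 cells / Dosing: compound as first of three additions / Incubation: overnight seeding, then 1 h dark dye loading / Signal: Fluo-4 NW calcium fluorescence / Evaluation: B-scored fluorescence response ratio / Benchmarks: positive and negative control wells on each plate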
RGS4 pot: potentiators or activators of RGS4; HEK293 M3R/inducible RGS4, carbachol calcium flux Fluo4; hits give low values; B-score at 10 µM; 310,000 tested, 0.92% active;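 active = B-score of the integrated calcium signal more than 4 SD below the library mean, with starting fluorescence not abnormally high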;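 note: negative B-score means reduced calcium response which marks RGS4 activation or potentiation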
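Material: M3R-expressing HEK293 line, RGS4 induced by doxycycline | Schedule: Overnight RGS4 induction, 30 min dye load 37 °C, 20 min compound RT | Measured by: Fluo4 fluorescence kinetic imaging of calcium | Read-out: Integrated calcium ratio converted to B score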
RGS4 inh: inhibitors of human RGS4; P49798; HEK293 M3R/RGS4 inducible, Fluo-4 calcium flux; hits give high values; triggered by carbachol at its EC20; B-score at 10 µM; 310,000 tested, 0.45% active;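 active = B-score, a plate-corrected calcium signal, over three deviations above library mean, with baseline fluorescence within five deviations of library mean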;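 note: RGS4 expression induced by doxycycline in cells with stable M3 receptor; B-score is computed from the integrated fluorescence ratio over baseline after carbachol; higher B-score means a larger calcium signal and so more RGS4 inhibition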
Target sequence (P49798 whole entry, looked up): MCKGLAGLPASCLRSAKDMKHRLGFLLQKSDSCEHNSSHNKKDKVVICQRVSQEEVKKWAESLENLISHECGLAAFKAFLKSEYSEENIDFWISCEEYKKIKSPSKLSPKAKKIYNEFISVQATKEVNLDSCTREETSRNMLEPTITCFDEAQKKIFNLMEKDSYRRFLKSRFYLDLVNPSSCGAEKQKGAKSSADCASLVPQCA
MrgX1 antagonist: blocks BAM8-22 activation of human MrgX1 receptor; Q96LB2; MRGX1-HEK293 calcium flux, Fluo-4, BAM8-22 antagonism; hits give low values; B-score at 10 µM; 310,000 tested, 1.3% active;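 active = calcium-response B-score plate-corrected more than 3 library SD below zero, starting fluorescence within 5 deviations, no agonist response on first addition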;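 note: peak minus trough fluorescence over baseline after final BAM8-22 challenge near maximal dose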
MrgX1 ant reconf: confirmation of human MrgX1 receptor antagonists. MrgX1-HEK293, BAM8-22 calcium flux, Fluo-4; hits give low values. remaining BAM8-22 calcium response % of control (hits give low values), % at 10 µM. 2,300 tested, 19% active. AID 602420. shares compounds with MrgX1 antagonist;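 active = remaining agonist calcium response no higher than 100% minus 3 SD of agonist-only control wells, with starting fluorescence near control levels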;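 note: agonist BAM8-22 given at a near maximal EC90 to ECmax level; peak minus minimum fluorescence divided by baseline after agonist addition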
HEK293 Ca flux: activity in parental HEK293 cells lacking MrgX1. shares compounds with MrgX1 antagonist. Fluo-4 calcium fluorescence, FDSS. fluorescence ratio F(max-min)/F0 at 10 µM. 4,000 tested, 2% active;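 active = duplicate-averaged calcium fluorescence ratio at least three times the standard deviation of buffer wells, a nonspecific response in parental cells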
HEK293 Ca counter: MrgX1 allosteric activator counter-screen hit in parental HEK293 cells; shares compounds with MrgX1 antagonist; parental HEK293 calcium flux, Fluo-4 fluorescence ratio; hits give high values; fluorescence ratio F(max-min)/F0 at 10 µM; 4,000 tested, 0.4% active;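 active = calcium fluorescence ratio, averaged over duplicates, at least 3 SD of the buffer-well ratio, meaning a nonspecific response in receptor-free cells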;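 note: untransfected parental HEK293 lacking MrgX1 used as counterscreen for MrgX1 allosteric activators; fluorescence change taken during the second addition on a kinetic imager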
HEK293 Ca cntr2: activity in parental HEK293 cells lacking MrgX1 receptor; shares compounds with MrgX1 antagonist; Fluo-4 calcium fluorescence (FDSS); hits give high values; fluorescence ratio F(max-min)/F0 at 10 µM; 4,000 tested, 8.7% active; AID 624115;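 active = calcium fluorescence ratio at least three times the spread of buffer wells, meaning a non-specific response in parental cells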
Starred values were filed as active, the others as inactive; i = inactive; · = no result shown. In the library only some 3.5% were active in any assay of this set; here they are far more common.

SMILES	MrgX1 PAM	MrgX1 ag	RGS4 pot	RGS4 inh	MrgX1 antagonist	MrgX1 ant reconf	HEK293 Ca flux	HEK293 Ca counter	HEK293 Ca cntr2
O=C(Nc1nnc(-c2ccncc2)o1)c1cccc(N2C(=O)CCC2=O)c1	i	i	i	i	i	·	·	·	·
CS(=O)(=O)N(CC(=O)Nc1cccc(F)c1)Cc1ccccc1	i	i	i	i	i	·	·	·	·
CCc1nnc(NC(=O)c2nc(S(=O)(=O)Cc3ccc(C)cc3)ncc2Cl)s1	i	i	i	i	-7.15*	73.3%*	i	i	i
Cc1ccc2cc(CN(Cc3cccs3)Cc3nnnn3CC3CCCO3)c(=O)[nH]c2c1 (stereo not given)	i	i	i	i	-4.77*	i	i	i	i
Cc1nn(C)cc1CNC(=O)c1cnn2c(C(F)F)cc(C3CC3)nc12	i	i	i	i	-4.73*	i	i	i	i
CCCCc1cc(=O)oc2cc(OCC(=O)Nc3cccnc3)c(Cl)cc12	i	i	i	i	i	·	·	·	·
CNc1c(C(=O)O)ccc2c1C(=O)c1ccccc1C2=O	i	i	i	i	-8.63*	i	i	i	i
Cc1nonc1NC(=O)CSc1nnnn1-c1ccccc1	i	i	i	i	i	·	·	·	·
CC1CCc2sc(C(=O)OCC(=O)NCc3ccc(F)cc3)cc2C1 (stereo not given)	i	i	i	i	-21.2*	i	i	i	i
CC/C(=N\Nc1ccc([N+](=O)[O-])cc1)c1ccccc1	i	i	i	i	i	·	·	·	·
CC(C)CC(=O)Nc1ccccc1N1CCOCC1	i	i	i	i	-4.56*	i	i	48.5*	i
CC(C)CSC1=NSC2=NC(=O)/C(=C\c3cccs3)C(=N)N12	i	i	i	i	i	·	·	·	·
O=C1N2CCCc3cccc(c32)C12Nc1ccccc1S2 (stereo not given)	·	·	i	i	·	·	·	·	·
CCOc1ccccc1NC(=O)c1cc(Cl)ccc1NC(=O)c1ccco1	i	i	i	i	-5.22*	i	i	i	i
O=C(NCc1ccc2c(c1)OCO2)C(=O)NCC1OCCCN1S(=O)(=O)c1ccc(F)cc1 (stereo not given)	i	i	i	i	i	·	·	·	·
COc1ccc(Br)cc1C(=O)Nc1cccc(NC(=O)c2ccco2)c1	i	i	i	i	i	·	·	·	·
Cc1c(Cl)cccc1NC(=S)N(Cc1cccnc1)Cc1ccccc1Cl	i	i	i	i	i	·	·	·	·
COc1ccc(-c2cn(CCO)c(-c3ccc(Cl)nc3)n2)cc1	i	i	·	·	i	·	·	·	·
O=C(CN(c1ccccn1)S(=O)(=O)c1ccc(F)cc1)Nc1ccccc1	i	i	i	i	-5.99*	i	i	i	i
O=C(CN(c1ccccn1)S(=O)(=O)c1ccc(F)cc1)Nc1ccc(F)cc1F	i	i	i	i	-5.65*	i	i	i	i
COC(=O)[C@]1(C)N[C@H](c2ccc(SC3CCCCC3)cc2)[C@@H]2C(=O)N(C)C(=O)[C@@H]21	i	i	i	i	-7.92*	i	i	i	i
CCN1CCN(c2ccc(S(=O)(=O)N3CCCCC3)cc2NC(=O)c2ccc([N+](=O)[O-])s2)CC1	i	i	i	i	i	·	·	·	·
CC(C)(C)N=C1NC(=NC(C)(C)C)c2ccccc21	i	i	i	i	-5.02*	i	i	i	51*
COCC(C)n1c(SCC(=O)NCCC2=CCCCC2)nc2ccccc2c1=O (stereo not given)	i	i	i	i	-6.61*	i	i	i	i
O=C(NNC(=S)NC(=O)c1cccc([N+](=O)[O-])c1)c1ccc(O)cc1	i	i	i	i	i	·	·	·	·
SMILES	MrgX1 PAM	MrgX1 ag	RGS4 pot	RGS4 inh	MrgX1 antagonist	MrgX1 ant reconf	HEK293 Ca flux	HEK293 Ca counter	HEK293 Ca cntr2
CCOC(=O)c1sc(NC(=O)Nc2cccc(Cl)c2)cc1C	i	i	i	i	-6.08*	57.0%*	i	i	i
CCN(CC)CCNC(=O)c1ccc(NC(C)=O)cc1	i	i	i	i	i	·	·	·	·
C=CCn1c(C(C)C)nc2ccccc21	i	i	i	i	-6.72*	i	i	i	i
Cc1cc(C(=O)COc2ccccc2C(N)=O)c(C)n1CC1CCCO1 (stereo not given)	i	i	i	i	-4.68*	70.7%*	i	i	i
CC(C)(C)NS(=O)(=O)c1ccc(CCC(=O)Nc2ccc3c(c2)OCCO3)cc1	i	i	i	i	-4.74*	i	i	i	i
COC(=O)C1=C[C@@H](C(=O)OC)[C@@H]2C3=C(C(=O)[C@@]2(C)NC(=O)c2ccccc2)[C@H](C)C(C(=O)OC)=C(C(=O)OC)[C@@H]3C1	i	i	i	i	i	·	·	·	·
Cc1ccc(C(=O)OCC(=O)N(C)C2CCS(=O)(=O)C2)cc1S(=O)(=O)N1CCCCC1 (stereo not given)	i	i	i	i	i	·	·	·	·
CCN1CCN(C(=O)C2CCN(Cc3cc(Cl)ccc3O)CC2)CC1	i	i	i	i	-7.71*	i	i	i	i
COc1cc(NC(=O)c2ccc(S(=O)(=O)N(C)C)cc2)cc(OC)c1OC	i	i	i	i	-5.33*	i	i	i	i
COc1ccc(CC(=O)Oc2ccc(F)c(F)c2)cc1S(=O)(=O)N1CCOCC1	i	i	i	i	i	·	·	·	·
CC(C)C(=O)Nc1cc(C(F)(F)F)ccc1N1CCOCC1	i	i	i	i	-5.03*	75.6%*	i	i	i
COc1ccc(CNc2ccc(C)cc2)cc1Br	i	i	i	i	i	·	·	·	·
O=C(CCc1nc2ccccc2c(=O)[nH]1)N1CCCc2ccccc21	i	i	i	i	i	·	·	·	·

Screening results (PubChem)
